ChEMBL document CHEMBL1159047, “Synthesis and biological evaluation of antitumour-active betulin derivatives” (Bioorg Med Chem, 2010)
Calls of active or inactive are those of the source. The rule behind the calls is not given here.

What was measured:
A2780 [1] = assay: Cytotoxicity against human A2780 cells after 96 hrs by SRB assay; type: functional, cell-based; settings: A2780, 96 h
Method in brief: (§1)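 Monolayer cells grown in RPMI 1640 with 10% heat-inactivated FBS and penicillin/streptomycin at 37 °C, 5% CO2. Cells were seeded and, after 24 h, exposed to serial dilutions (0–30 µM; DMSO or DMF ≤0.5% final) for 96 h. They were then fixed with 10% TCA at 4 °C, stained with 0.4% SRB and dissolved in 10 mM Tris, with absorbance read at 570 nm. IC50 comes from semi-log dose–response curves of survival versus untreated controls, from ≥3 independent experiments.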

HCT-116 [2] = assay: Cytotoxicity against human HCT116 cells after 96 hrs by SRB assay; type: functional, cell-based; settings: HCT-116, 96 h; method in brief: as §1
SW-1736 [3] = assay: Cytotoxicity against human SW1736 cells after 96 hrs by SRB assay; type: functional, cell-based; settings: SW-1736, 96 h; method in brief: as §1
518A2 = assay: Growth inhibition of human 518A2 cells at 30 uM after 96 hrs by SRB assay; type: functional, cell-based
Method in brief: (§2)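 Same SRB set-up: RPMI 1640 with 10% FBS at 37 °C, 5% CO2, and a 96 h exposure starting 24 h after seeding (DMSO or DMF ≤0.5% final). Percent viable cells relative to untreated controls is read at 30 µM, the top concentration of the 0–30 µM dilution series. Cells were fixed with TCA, stained with SRB and read at 570 nm; ≥3 independent experiments.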

A-431 [4] = assay: Growth inhibition of human A431 cells at 30 uM after 96 hrs by SRB assay; type: functional, cell-based; method in brief: as §2
A253 = assay: Growth inhibition of human A253 cells at 30 uM after 96 hrs by SRB assay; type: functional, cell-based; method in brief: as §2
FaDu = assay: Growth inhibition of human FADU cells at 30 uM after 96 hrs by SRB assay; type: functional, cell-based; method in brief: as §2
A549 = assay: Growth inhibition of human A549 cells at 30 uM after 96 hrs by SRB assay; type: functional, cell-based; method in brief: as §2
DLD-1 = assay: Growth inhibition of human DLD1 cells at 30 uM after 96 hrs by SRB assay; type: functional, cell-based; method in brief: as §2
HCT-8 = assay: Growth inhibition of human HCT8 cells at 30 uM after 96 hrs by SRB assay; type: functional, cell-based; method in brief: as §2
HT-29 = assay: Growth inhibition of human HT-29 cells at 30 uM after 96 hrs by SRB assay; type: functional, cell-based; method in brief: as §2
SW480 = assay: Growth inhibition of human SW480 cells at 30 uM after 96 hrs by SRB assay; type: functional, cell-based; method in brief: as §2
8505C = assay: Growth inhibition of human 8505C cells at 30 uM after 96 hrs by SRB assay; type: functional, cell-based; method in brief: as §2
Homo sapiens = organism: Homo sapiens; assay: Growth inhibition of human Liposarcoma cells at 30 uM after 96 hrs by SRB assay; type: functional; method in brief: as §2
A-431 [5] = assay: Cytotoxicity against human A431 cells after 96 hrs by SRB assay; type: functional, cell-based; settings: A-431, 96 h; method in brief: as §1
A2780 [6] = assay: Growth inhibition of human A2780 cells at 30 uM after 96 hrs by SRB assay; type: functional, cell-based; method in brief: as §2
HCT-116 [7] = assay: Growth inhibition of human HCT116 cells at 30 uM after 96 hrs by SRB assay; type: functional, cell-based; method in brief: as §2
SW-1736 [8] = assay: Growth inhibition of human SW1736 cells at 30 uM after 96 hrs by SRB assay; type: functional, cell-based; method in brief: as §2

SMILES | IC50 (A2780 [1]) | IC50 (HCT-116 [2]) | IC50 (SW-1736 [3]) | growth inhibition (GI) (518A2) | growth inhibition (GI) (A-431 [4]) | growth inhibition (GI) (A253) | growth inhibition (GI) (FaDu) | growth inhibition (GI) (A549) | growth inhibition (GI) (DLD-1) | growth inhibition (GI) (HCT-8) | growth inhibition (GI) (HT-29) | growth inhibition (GI) (SW480) | growth inhibition (GI) (8505C) | growth inhibition (GI) (Homo sapiens) | IC50 (A-431 [5]) | growth inhibition (GI) (A2780 [6]) | growth inhibition (GI) (HCT-116 [7]) | growth inhibition (GI) (SW-1736 [8])
C=C(C)[C@@H]1CC[C@]2([C@@H]3O[C@H]3C(=O)OC)CC[C@]3(C)[C@H](CC[C@@H]4[C@@]5(C)CC[C@H](OC(C)=O)C(C)(C)[C@@H]5CC[C@]43C)[C@@H]12 | 12.3 µM | 18.1 µM | 17.6 µM | inactive | inactive | inactive | inactive | inactive | inactive | inactive | inactive | inactive | inactive | inactive |  |  |  | 
C=C(C)[C@@H]1CC[C@]2(/C=C3\CCOC3=O)CC[C@]3(C)[C@H](CC[C@@H]4[C@@]5(C)CC[C@H](OC(C)=O)C(C)(C)[C@@H]5CC[C@]43C)[C@@H]12 |  | 13.9 µM | 18.8 µM | inactive |  | inactive | inactive | inactive | inactive | inactive | inactive | inactive | inactive | inactive | 19.4 µM | inactive |  | 
C=C(C)[C@@H]1CC[C@]2([C@@H]3O[C@@]34CCOC4=O)CC[C@]3(C)[C@H](CC[C@@H]4[C@@]5(C)CC[C@H](OC(C)=O)C(C)(C)[C@@H]5CC[C@]43C)[C@@H]12 |  |  |  | inactive | inactive |  | inactive | inactive | inactive | inactive | inactive | inactive | inactive | inactive |  | inactive | inactive | inactive
C=C(C)[C@@H]1CC[C@]2(/C=C/C(=O)OCC)CC[C@]3(C)[C@H](CC[C@@H]4[C@@]5(C)CC[C@H](OC(C)=O)C(C)(C)[C@@H]5CC[C@]43C)[C@@H]12 |  |  |  | inactive | inactive | inactive | inactive | inactive | inactive | inactive | inactive | inactive | inactive | inactive |  | inactive | inactive | inactive
C=C(C)[C@@H]1CC[C@]2([C@H](O)CC(=O)OCC)CC[C@]3(C)[C@H](CC[C@@H]4[C@@]5(C)CC[C@H](OC)C(C)(C)[C@@H]5CC[C@]43C)[C@@H]12 |  |  |  | inactive | inactive | inactive | inactive | inactive | inactive | inactive | inactive | inactive | inactive | inactive |  | inactive | inactive | inactive
C=C(C)[C@@H]1CC[C@]2([C@@H]3O[C@@H]3C#N)CC[C@]3(C)[C@H](CC[C@@H]4[C@@]5(C)CC[C@H](OC(C)=O)C(C)(C)[C@@H]5CC[C@]43C)[C@@H]12 |  |  |  | inactive | inactive | inactive | inactive | inactive | inactive | inactive | inactive | inactive | inactive | inactive |  | inactive | inactive | inactive
C=C(C)[C@@H]1CC[C@]2(/C=C/C(=O)OCC)CC[C@]3(C)[C@H](CC[C@@H]4[C@@]5(C)CC[C@H](OC)C(C)(C)[C@@H]5CC[C@]43C)[C@@H]12 |  |  |  | inactive | inactive | inactive | inactive | inactive | inactive | inactive | inactive | inactive | inactive | inactive |  | inactive | inactive | inactive
